TRPC6 activator: activators of mouse TRPC6 channel; AID 2550; HEK293-TRPC6 membrane potential dye fluorescence; stronger effect = higher value; Q61143; B-score at 10 µM; 310,000 compounds, 0.13% hits;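 active = B-score of the integrated fluorescence ratio above library mean plus 3 SD, and starting fluorescence ratio within library mean plus 5 SD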;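 note: higher score means more depolarization so channel activation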
TRPC4 inh: inhibitors of mouse TRPC4 channel; HEK293 TRPC4beta/mu-opioid, DAMGO-evoked Fluo4 calcium flux; stronger effect = lower value; Q9QUQ5; 300,000 compounds, 0.39% hits; B-score at 10 µM;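 active = B-score over 3 SD under the library average, no early fluorescence shift, positive overall ratio signal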
Target sequence (Q9QUQ5 whole entry, looked up): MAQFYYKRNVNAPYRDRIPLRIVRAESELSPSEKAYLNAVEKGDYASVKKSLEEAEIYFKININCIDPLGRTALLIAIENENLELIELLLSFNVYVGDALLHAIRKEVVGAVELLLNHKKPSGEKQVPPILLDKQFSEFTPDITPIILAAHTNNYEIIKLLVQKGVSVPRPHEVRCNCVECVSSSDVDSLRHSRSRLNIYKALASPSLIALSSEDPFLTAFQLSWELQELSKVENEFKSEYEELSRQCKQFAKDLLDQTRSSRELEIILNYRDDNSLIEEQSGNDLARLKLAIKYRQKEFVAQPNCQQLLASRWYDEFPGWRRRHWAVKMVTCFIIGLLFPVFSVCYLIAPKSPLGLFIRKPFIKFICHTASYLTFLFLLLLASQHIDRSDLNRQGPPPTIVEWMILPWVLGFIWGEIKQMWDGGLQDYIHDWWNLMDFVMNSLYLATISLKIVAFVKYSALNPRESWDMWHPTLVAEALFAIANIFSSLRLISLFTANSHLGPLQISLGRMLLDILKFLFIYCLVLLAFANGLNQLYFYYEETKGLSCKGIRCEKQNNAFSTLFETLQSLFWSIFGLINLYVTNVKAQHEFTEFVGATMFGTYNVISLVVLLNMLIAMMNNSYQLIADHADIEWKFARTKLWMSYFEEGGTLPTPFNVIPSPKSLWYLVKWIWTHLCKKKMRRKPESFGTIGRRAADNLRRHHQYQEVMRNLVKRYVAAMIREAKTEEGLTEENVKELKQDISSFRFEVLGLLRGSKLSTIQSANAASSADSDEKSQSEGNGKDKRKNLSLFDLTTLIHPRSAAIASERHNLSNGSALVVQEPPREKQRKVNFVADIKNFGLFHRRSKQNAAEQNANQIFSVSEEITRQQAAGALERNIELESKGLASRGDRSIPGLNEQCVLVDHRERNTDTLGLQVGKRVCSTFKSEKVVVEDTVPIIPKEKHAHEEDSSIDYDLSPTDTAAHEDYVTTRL
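Assay system: HEK293 cells with stable TRPC4beta plus mu-opioid receptor expression. Dosing: single dose. Measured by: Fluo4 Ca2+ flux fluorescence. Also added: DAMGO in two steps, submaximal then maximal. Read-out: B score from integrated Fluo4 fluorescence ratio.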
TRPC6 inh: inhibitors of mouse TRPC6 channel; Q61143; HEK293-TRPC6, membrane potential dye, ACh-evoked depolarization; stronger effect = lower value; B-score at 10 µM; 310,000 compounds, 1.1% hits;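 active = B-score under library mean minus 3 SD, initial fluorescence not abnormally high, positive integrated signal ratio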;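 note: B-score derived from integrated fluorescence ratio over the kinetic read; more negative B-score means stronger inhibition of depolarization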
TRPC4 agonist: TRPC4 (mouse) channel activation | HEK293 TRPC4beta/mu-opioid, Fluo4 calcium fluorescence; stronger effect = higher value | Q9QUQ5 | 310,000 compounds, 0.49% hits | B-score at 10 µM;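 active = B-score above 5 SD of library B-scores, and initial fluorescence ratio not above library mean plus 5 SD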;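 note: positive B-score marks a calcium rise read as TRPC4 activation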
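system = HEK293 cells stably co-expressing mouse TRPC4beta and mu-opioid receptor | schedule = Fluo4 dye loading 45 min at room temperature, 110 s recording | measure = B-scored integrated calcium fluorescence ratio | signal = Fluo4 calcium-sensitive dye fluorescence, kinetic, 1 Hz baseline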
TRPC4 PAM: allosteric potentiators of mouse TRPC4 channel; Q9QUQ5; HEK293 TRPC4beta/mu-opioid, DAMGO EC20, Fluo-4 Ca2+ flux; stronger effect = higher value; B-score at 10 µM; 310,000 compounds, 0.42% hits; AID 2227;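 active = B-score of calcium response area above 5 SD of library B-scores, with initial fluorescence ratio within 5 SD of library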;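 note: B-score of integrated fluorescence ratio over time as area under calcium response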
Active calls of the source: *; i = inactive; . = not tested or not shown. Sampled rows, rich in hits. Any-hit rate of the full collection: about 2.3%.

SMILES	TRPC6 activator	TRPC4 inh	TRPC6 inh	TRPC4 agonist	TRPC4 PAM
O=C(Nc1nc(-c2ccccn2)cs1)c1cccc(-n2cnnn2)c1	i	i	i	i	13*
COc1ccc(CCNCC(O)COc2ccc(OC)cc2C(C)(C)C)cc1 (stereo not given)	i	i	i	i	16*
O=S(=O)(Nc1ncccn1)c1ccc(NS(=O)(=O)c2cc(Cl)ccc2Cl)cc1	i	i	i	i	i
C#CCOC(=O)C[N+](C)(C)CC#Cc1ccccc1	i	i	i	i	i
O=C1NC(c2ccccc2)=C(c2nc3ccccc3s2)C(c2ccccc2)N1 (stereo not given)	i	i	i	i	19*
COc1ccccc1CCC(=O)Nc1cccc(S(=O)(=O)N2CCCC2)c1	i	i	i	i	i
c1ccc(-n2cc(CNCCc3cscn3)c(-c3ccc4c(c3)OCO4)n2)cc1	i	i	i	46*	i
COc1cccc(-c2nc(NCC3CCCO3)c3ccccc3n2)c1O (stereo not given)	i	i	i	i	i
Cc1cc(C(=O)CN2C(=O)C(=O)N(CC(C)C)C2=O)c(C)n1-c1ccccc1F	i	i	i	i	15*
O=C(Nc1cc([N+](=O)[O-])ccc1N1CCCC1)c1ccccc1	i	i	i	i	i
CCCOc1ccc(C(O)(CCC)CCN2CCCCC2)cc1 (stereo not given)	i	i	i	i	i
CC(C)c1ccccc1NC(=S)NN(Cc1ccccc1)c1ccccc1	i	i	i	i	27*
CCOc1ccccc1N1CCN(S(=O)(=O)c2ccc(F)c(F)c2)CC1	i	i	i	i	i
CCOC(=O)C1(CCOC)CCN(C(C)CCc2ccc(OC)cc2)CC1 (stereo not given)	i	-7*	i	i	i
COc1ccc(-c2cnc(N)n2CC2CCCO2)cc1 (stereo not given)	i	i	i	i	i
CCn1ccnc1CNC(=O)c1ccc2oc(CCCc3ccccc3)nc2c1	i	-6*	i	i	i
CCc1cc(OCCN2C(=O)NC(C)(C)C2=O)ccc1Cl	i	i	i	i	14*
CN(CC(=O)Nc1ccc(F)c(F)c1F)C(=O)c1ccc(-n2cncn2)c([N+](=O)[O-])c1	i	i	i	i	i
Cc1ccc(C)c(NS(=O)(=O)c2cc(C(=O)NCc3ccccn3)ccc2Cl)c1	i	i	i	i	i
COc1cc(-c2ccc(NC(=O)NC3CC3)c(OC)c2)ccc1NC(=O)NC1CC1	i	i	i	i	i
CCc1ccc(NC(=O)Cn2nc(C(=O)O)c3ccccc3c2=O)cc1	i	i	i	i	i
COC(=O)c1cc2c(=O)c3ccccc3oc2nc1C	i	i	i	i	i
O=S1(=O)CCOCCCN1Cc1ccccc1	i	i	i	i	i
COc1ccc(N2CCN(C(=O)CCCn3c(=O)[nH]c4cc(Cl)ccc4c3=O)CC2)cc1	i	-6*	i	i	i
O=C(CN1CCN(S(=O)(=O)c2cc(Cl)ccc2Cl)CC1)Nc1ccc2c(c1)OCCO2	i	i	-5.6*	57*	i
SMILES	TRPC6 activator	TRPC4 inh	TRPC6 inh	TRPC4 agonist	TRPC4 PAM
C/C(CC(=O)Nc1ccc(F)cc1F)=N\NC(=O)C(=O)N1CCCCC1	i	i	i	i	i
O=c1c2ccccc2oc2ccc(C#CC3(O)CCCCC3)cc12	i	i	i	i	i
CC(C)OCCCNS(=O)(=O)c1ccc2c(c1)oc(=O)n2C	i	i	i	i	i
Cc1ccc(-c2n[nH]c(=S)n2-c2ccccc2)cc1	i	i	i	i	i
O=C(CSc1nc2nc(-c3cccs3)cc(C(F)(F)F)c2c(=O)[nH]1)C(F)(F)F	i	i	i	i	i
CC1CCCN(c2c([N+](=O)[O-])cc(C(=O)O)cc2[N+](=O)[O-])C1 (stereo not given)	i	-5*	i	i	i
CCN1CCN(c2ccc(S(=O)(=O)N3CCCCC3)cc2NC(=O)C(C)Oc2ccc(F)cc2)CC1 (stereo not given)	i	i	i	96*	i
Cc1sc(NC(=O)c2ccco2)c(C(c2cccnc2)N2CCN(c3ccc(F)cc3)CC2)c1C (stereo not given)	i	i	i	i	i
C/C(=N\NC(=O)c1c[nH]c2ccccc12)c1ccccn1	i	i	i	i	i
CN1CCN(c2ccc(NC(=O)COc3cccc4ccccc34)cc2)CC1	i	i	i	177*	i
Cc1ccc(C(=O)Nc2ccc(C(=O)O)cc2NC(=O)c2ccc(C)cc2)cc1	i	i	i	i	i
COc1ccc(N2CCN(CCCNC(=O)c3ccc(CS(=O)(=O)c4ccc(OC)cc4)o3)CC2)cc1	i	-6*	i	i	i
C[C@H](NC(=O)N1CCn2c1nc1ccccc12)C(=O)N1CCCCC1	i	i	i	i	i
CCCN1C2=NCCN2c2cc(C)c(C)cc21	i	-7*	i	i	i
COc1ccc(-c2cc3nc4n(c(=O)c3s2)CCC4)cc1	i	i	i	i	i
O=C(Nc1ccc(F)cc1)N1CCN2C(=O)c3ccccc3C12c1ccccc1 (stereo not given)	i	-6*	i	i	i
CCOCCc1c(O)nc(SCCOc2ccc(C)c(C)c2)[nH]c1=O	i	i	i	i	i
Cc1cc(N2CCCCC2)nc(N)n1	i	i	i	80*	i
O=C(OC1C2CCC1C1CN(CCc3ccccc3)CC12)c1ccccc1 (stereo not given)	i	-6*	i	i	i
COC(=O)C1=C(CCc2ccccc2)NC(=O)NC1c1ccc(Cl)cc1 (stereo not given)	i	i	i	i	29*
CN(C)CCOC(=O)C1(c2ccccc2)CCOCC1	i	i	i	i	11*
CCOC(=O)c1c(CN2CCCCC2)n(C)c2cc(Br)c(O)cc12	i	i	i	i	i
CCc1nc(NCCc2ccccn2)c2nnn(Cc3ccccc3F)c2n1	i	i	i	186*	i
CN(Cc1nc(-c2ccc3c(c2)OCO3)no1)CC1(N2CCOCC2)CCCCC1	i	i	i	i	35*
Cc1cccc(OCC(=O)Nc2cc(S(=O)(=O)N3CCCCC3)ccc2N2CCN(C)CC2)c1	i	i	i	i	11*
